Reference: ChEMBL document CHEMBL1156077, “Piperazinyl-glutamate-pyrimidines as potent P2Y12 antagonists for inhibition of platelet aggregation” (Bioorg Med Chem Lett, 2009)

What was measured:
[1] = molecular target: T1, P2Y purinoceptor 12 (Homo sapiens, UniProt Q9H244); assay: Binding affinity at human recombinant P2Y12 receptor expressed in CHO cells by radioligand binding assay; assay type: cell-based
Outline: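 Washed membranes from CHO cells transfected with synthetic human P2Y12 gene. Compounds as 7-point threefold dilutions, triplicate, 1 h at room temperature. Nonspecific binding defined with 300 nM 2-MeSADP. Filtered, washed with ice-cold Tris pH 7.4. Single-site fit; IC50 converted to Ki by Cheng–Prusoff, geometric mean of n≥2.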

[2] = molecular target: T1, P2Y purinoceptor 12; assay: Ratio of compound IC50 to thienopyrimidine IC50 for P2Y12 receptor in human platelet rich plasma assessed as inhibition of ADP-induced platelet aggregation by light transmission aggregometry
Outline: (§1)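 Human platelet-rich plasma was pre-incubated 5 min at 37 °C with compound across seven concentrations (10 down to 0.156). Aggregation was started with ADP (20, final) and followed by light transmission at 626 nm for 15 min at 37 °C. Duplicate concentration-response data were read at the 15-min end-point. IC50 was divided by the IC50 of the thienopyrimidine reference run on the same plate.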

[3] = molecular target: T1, P2Y purinoceptor 12; assay: Ratio of compound IC50 to AZD-6140 IC50 for P2Y12 receptor in human platelet rich plasma assessed as inhibition of ADP-induced platelet aggregation by light transmission aggregometry
Outline: as §1, with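 “AZD-6140” for “the thienopyrimidine reference”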

[4] = Selectivity for human P2Y12 receptor over P2Y13
[5] = Selectivity for human P2Y12 receptor over P2Y1

T1 sequence (Q9H244 whole entry): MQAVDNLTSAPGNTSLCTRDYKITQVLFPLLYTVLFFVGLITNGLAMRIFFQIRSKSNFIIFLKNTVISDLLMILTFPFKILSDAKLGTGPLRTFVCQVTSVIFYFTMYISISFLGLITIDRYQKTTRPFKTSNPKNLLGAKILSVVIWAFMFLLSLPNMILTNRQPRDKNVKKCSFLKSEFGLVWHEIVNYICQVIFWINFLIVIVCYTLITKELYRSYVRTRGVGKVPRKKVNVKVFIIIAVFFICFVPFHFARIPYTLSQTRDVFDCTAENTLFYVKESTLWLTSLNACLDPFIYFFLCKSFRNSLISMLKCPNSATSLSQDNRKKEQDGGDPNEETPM

Compound | Ki [1] | Ratio IC50 [2] | Ratio IC50 [3] | fold change (FC) [4] | fold change (FC) [5]
CCCCCOC(=O)N1CCN(C(=O)[C@H](CCC(=O)O)NC(=O)c2cc(N3CCC(C(=O)N(C)C)CC3)nc(-c3ccccc3)n2)CC1 | 2.5 nM | 0.1 | 0.3 | > 340 | > 340
CCCCCOC(=O)N1CCN(C(=O)[C@H](CCC(=O)O)NC(=O)c2cc(NCCCN(C)C)nc(-c3ccccc3)n2)CC1 | 4.8 nM | 0.6 | 1.7 | > 340 | > 340
CCCCCOC(=O)N1CCN(C(=O)[C@H](CCC(=O)O)NC(=O)c2nc(-c3ccccc3)cc(N3CCC(C(N)=O)CC3)n2)CC1 | 3.5 nM | 0.4 | 1.9 | > 340 | > 340
CCCCCOC(=O)N1CCN(C(=O)[C@H](CCC(=O)O)NC(=O)c2cc(N3CCC(CC(=O)NCC)CC3)nc(-c3ccccc3)n2)CC1 | 0.67 nM | 0.3 | 1.6 | > 340 | > 340
CCCCCOC(=O)N1CCN(C(=O)[C@H](CCC(=O)O)NC(=O)c2cc(NCCOC)nc(-c3ccccc3)n2)CC1 | 1.2 nM | 0.5 | 2.2 | > 340 | > 340
CCCCCOC(=O)N1CCN(C(=O)[C@H](CCC(=O)O)NC(=O)c2cc(N3CCN(C)CC3)nc(-c3ccccc3)n2)CC1 | 2.7 nM | 0.3 | 1.3 | > 340 | > 340
CCCCCOC(=O)N1CCN(C(=O)[C@H](CCC(=O)O)NC(=O)c2nc(-c3ccccc3)cc(N3CCC(C(=O)N(CC)CC)CC3)n2)CC1 | 3.6 nM | 0.4 | 1.5 | > 340 | > 340
CCCCCOC(=O)N1CCN(C(=O)[C@H](CCC(=O)O)NC(=O)c2nc(-c3ccccc3)cc(N3CCC(CCN)CC3)n2)CC1 | 3 nM | 0.4 | 1.9 | > 340 | > 340
CCCCCOC(=O)N1CCN(C(=O)[C@H](CCC(=O)O)NC(=O)c2cc(N3CCC(CC(=O)N4CCC4)CC3)nc(-c3ccccc3)n2)CC1 | 0.92 nM | 0.2 | 1.1 | > 340 | > 340
CCCCCOC(=O)N1CCN(C(=O)[C@H](CCC(=O)O)NC(=O)c2cc(N3CCN(C(C)=O)CC3)nc(-c3ccccc3)n2)CC1 | 3.7 nM | 0.3 | 1 | > 340 | > 340
CCCCCOC(=O)N1CCN(C(=O)[C@H](CCC(=O)O)NC(=O)c2cc(N3CCC(CCN(C)C)CC3)nc(-c3ccccc3)n2)CC1 | 2.8 nM | 0.1 | 0.4 | > 340 | > 340
CCCCCOC(=O)N1CCN(C(=O)[C@H](CCC(=O)O)NC(=O)c2cc(OCCN(CC)CC)nc(-c3ccccc3)n2)CC1 | 27 nM | 2.4 | 17 | > 340 | > 340
CCCCCOC(=O)N1CCN(C(=O)[C@H](CCC(=O)O)NC(=O)c2cc(N3CCC(C(=O)N4CCC4)CC3)nc(-c3ccccc3)n2)CC1 | 0.83 nM | 0.04 | 0.3 | > 340 | > 340
CCCCCOC(=O)N1CCN(C(=O)[C@H](CCC(=O)O)NC(=O)c2cc(N3CCC(OCCOC)CC3)nc(-c3ccccc3)n2)CC1 | 5.3 nM | 0.2 | 0.8 | > 340 | > 340
CCCCOC(=O)N1CCN(C(=O)[C@H](CCC(=O)O)NC(=O)c2cc(N3CCC(C(=O)N(C)C)CC3)nc(-c3ccccc3)n2)CC1 | 1.3 nM | 0.2 | 1.1 | > 340 | > 340
CCCCCOC(=O)N1CCN(C(=O)[C@H](CCC(=O)O)NC(=O)c2nc(OCC3CCNCC3)cc(-c3ccccc3)n2)CC1 | 31 nM | 1.7 | 8.5 | > 340 | > 340
CCCCCOC(=O)N1CCN(C(=O)[C@H](CCC(=O)O)NC(=O)c2nc(-c3ccccc3)cc(N3CCC(CNC)CC3)n2)CC1 | 11 nM | 0.4 | 1 | > 340 | > 340
CCCCCOC(=O)N1CCN(C(=O)[C@H](CCC(=O)O)NC(=O)c2nc(-c3ccccc3)cc(N3CCC(N4CCCC4)CC3)n2)CC1 | 7.4 nM | 0.4 | 2.4 | > 340 | > 340
CCCCCOC(=O)N1CCN(C(=O)[C@H](CCC(=O)O)NC(=O)c2nc(-c3ccccc3)cc(N3CCC(CCN4CCCC4)CC3)n2)CC1 | 4.2 nM | 0.4 | 1.7 | > 340 | > 340
CCCCCOC(=O)N1CCN(C(=O)[C@H](CCC(=O)O)NC(=O)c2cc(N3CCC(CCN4CCCC4)CC3)nc(-c3ccccc3)n2)CC1 | 2.1 nM | 0.1 | 0.5 | > 340 | > 340
CCCCOC(=O)N1CCN(C(=O)[C@H](CCC(=O)O)NC(=O)c2cc(N3CCC(OC)CC3)nc(-c3ccccc3)n2)CC1 | 1.4 nM | 0.4 | 2.7 | > 340 | > 340
CCCCCOC(=O)N1CCN(C(=O)[C@H](CCC(=O)O)NC(=O)c2cc(OCCCN3CCOCC3)nc(-c3ccccc3)n2)CC1 | 2.8 nM | 1.4 | 8.3 | > 340 | > 340
CCCCCOC(=O)N1CCN(C(=O)[C@H](CCC(=O)O)NC(=O)c2cc(N3CC(O)C3)nc(-c3ccccc3)n2)CC1 | 2.5 nM | 0.8 | 4.6 | > 340 | > 340
CCCCOC(=O)N1CCN(C(=O)[C@H](CCC(=O)O)NC(=O)c2cc(OC3CCNCC3)nc(-c3ccccc3)n2)CC1 | 11 nM | 0.3 | 1.7 | > 340 | > 340
CCCCCOC(=O)N1CCN(C(=O)[C@H](CCC(=O)O)NC(=O)c2nc(-c3ccccc3)cc(N3CCC(C(=O)N4CCCC4)CC3)n2)CC1 | 3.6 nM | 0.5 | 1.8 | > 340 | > 340
CCCCCOC(=O)N1CCN(C(=O)[C@H](CCC(=O)O)NC(=O)c2cc(N3CCC(CN4CCCC4=O)CC3)nc(-c3ccccc3)n2)CC1 | 0.99 nM | 0.4 | 2 | > 340 | > 340
CCCCCOC(=O)N1CCN(C(=O)[C@H](CCC(=O)O)NC(=O)c2nc(-c3ccccc3)cc(N3CCN(C(C)=O)CC3)n2)CC1 | 29 nM | 1.8 | 8.9 | > 340 | > 340
CCCCCOC(=O)N1CCN(C(=O)[C@H](CCC(=O)O)NC(=O)c2cc(OCC3CCN(C)CC3)nc(-c3ccccc3)n2)CC1 | 5.7 nM | 0.5 | 3.7 | > 340 | > 340
